Data published in ChEMBL document CHEMBL5329183, “Naphthylthiazoles: a class of broad-spectrum antifungals” (RSC Med Chem, 2023).
Values after ≈ are worked out from the molar mass of the structure shown.

Columns and labels:
Candida parapsilosis [1] = experiment: Antifungal activity against Candida parapsilosis ATCC 22019 assessed as inhibition of fungal growth incubated for 24 hrs by broth microdilution method; type: functional; conditions: Lodderomyces parapsilosis
How it was run: (§1)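 Clinical isolate; CLSI broth microdilution over a range of concentrations (media listed: RPMI 1640, MOPS, YPD). MIC taken as lowest concentration giving 50% growth inhibition after 24 h at 35 °C.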

Nakaseomyces glabratus [2] = experiment: Antifungal activity against Candida glabrata ATCC 66032 assessed as inhibition of fungal growth incubated for 24 hrs by broth microdilution method; type: functional; how it was run: as §1
[3] = Selectivity ratio of CC50 for cytotoxicity against African green monkey Vero cells to MIC for antifungal activity against Cryptococcus gattii NR 43210; type: toxicity, cell-based
Lactobacillus gasseri = experiment: Antibacterial activity against Lactobacillus gasseri HM400 assessed as inhibition of bacterial growth; type: toxicity, organism-based
Cryptococcus neoformans [4] = experiment: Antibiofilm activity against Cryptococcus neoformans NR 41300 assessed as inhibition of biofilm formation at 0.5xMIC measured after 48 hrs by crystal violet staining based analysis; type: functional
How it was run: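 Overnight C. neoformans was washed twice in PBS and adjusted to 105 cells per mL in RPMI. Cells were exposed to compound at 0.5 × MIC for 48 h at 35 °C. Biofilm was rinsed, dried, stained with 0.1% crystal violet, and the dye extracted with glacial acetic acid; OD595 readout.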

Staphylococcus aureus = experiment: Antibacterial activity against Methicillin-resistant Staphylococcus aureus USA300 assessed as inhibition of bacterial growth; type: functional
[5] = Apparent permeability of the compound measured after 4 hrs by PAMPA assay; type: ADME
How it was run: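 PAMPA: compound was placed in pH 6.5 donor buffer across a lipid-pretreated PVDF filter from pH 7.4 acceptor buffer, and incubated 4 h at ambient temperature. Donor and acceptor amounts at start and end were measured by UV absorbance to give apparent permeability.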

[6] = Selectivity ratio of CC50 for cytotoxicity against human Caco-2 cells to MIC for antifungal activity against Cryptococcus gattii NR 43213; type: toxicity, cell-based
[7] = Selectivity ratio of CC50 for cytotoxicity against African green monkey Vero cells to MIC for antifungal activity against Cryptococcus gattii NR 43213; type: toxicity, cell-based
[8] = Antifungal activity against Cryptococcus gattii NR 43214 assessed as inhibition of fungal growth incubated for 48 hrs by broth microdilution method; type: functional, Cryptococcus gattii VGI
How it was run: (§2)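 Broth microdilution per CLSI guidelines against clinical isolates, incubated at 35 °C for 24 h (Candida, Aspergillus) or 48 h (Cryptococcus). MIC was the lowest concentration giving 50% growth inhibition.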

[9] = Selectivity ratio of CC50 for cytotoxicity against human Caco-2 cells to MIC for antifungal activity against Cryptococcus gattii NR 43210; type: toxicity, cell-based
[10] = Selectivity ratio of CC50 for cytotoxicity against human Caco-2 cells to MIC for antifungal activity against Cryptococcus neoformans NR 48773; type: toxicity, cell-based
Clostridioides difficile = experiment: Antibacterial activity against Clostridium difficile ATCC BAA1870 assessed as inhibition of bacterial growth; type: functional
[11] = Antifungal activity against Cryptococcus gattii NR 43213 assessed as inhibition of fungal growth incubated for 48 hrs by broth microdilution method; type: functional, Cryptococcus gattii VGI; how it was run: as §2
Escherichia coli = experiment: Antibacterial activity against Escherichia coli JW55031 harboring tolC mutant assessed as inhibition of bacterial growth; type: functional
Cryptococcus neoformans [12] = experiment: Antifungal activity against Cryptococcus neoformans NR 48773 assessed as inhibition of fungal growth incubated for 48 hrs by broth microdilution method; type: functional
How it was run: (§3)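 Clinical isolate; CLSI broth microdilution over a range of concentrations (media listed: RPMI 1640, MOPS, YPD). MIC read as lowest concentration inhibiting growth by 50% after 48 h incubation at 35 °C.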

Candida parapsilosis [13] = experiment: Antifungal activity against Candida parapsilosis CAB 502638 assessed as inhibition of fungal growth incubated for 24 hrs by broth microdilution method; type: functional; conditions: Lodderomyces parapsilosis; how it was run: as §2
[14] = Selectivity ratio of CC50 for cytotoxicity against African green monkey Vero cells to MIC for antifungal activity against Cryptococcus neoformans NR 48767; type: toxicity, cell-based
[15] = Selectivity ratio of CC50 for cytotoxicity against human Caco-2 cells to MIC for antifungal activity against Cryptococcus gattii NR 43216; type: toxicity, cell-based
[16] = Selectivity ratio of CC50 for cytotoxicity against African green monkey Vero cells to MIC for antifungal activity against Cryptococcus neoformans NR 48770; type: toxicity, cell-based
[17] = Selectivity ratio of CC50 for cytotoxicity against African green monkey Vero cells to MIC for antifungal activity against Cryptococcus gattii NR 43209; type: toxicity, cell-based
[18] = Selectivity ratio of CC50 for cytotoxicity against human Caco-2 cells to MIC for antifungal activity against Cryptococcus neoformans NR 41299; type: toxicity, cell-based
Pichia kudriavzevii = experiment: Antifungal activity against Candida krusei CAB 396420 assessed as inhibition of fungal growth incubated for 24 hrs by broth microdilution method; type: functional; how it was run: as §2
[19] = Selectivity ratio of CC50 for cytotoxicity against African green monkey Vero cells to MIC for antifungal activity against Cryptococcus neoformans NR 41298; type: toxicity, cell-based
Candida albicans = experiment: Antifungal activity against wild type Candida albicans SC5314 assessed as inhibition of fungal growth; type: functional
[20] = Selectivity ratio of CC50 for cytotoxicity against human Caco-2 cells to MIC for antifungal activity against Cryptococcus neoformans NR 41298; type: toxicity, cell-based
[21] = Selectivity ratio of CC50 for cytotoxicity against human Caco-2 cells to MIC for antifungal activity against Cryptococcus neoformans NR 48767; type: toxicity, cell-based
[22] = Antibacterial activity against Lactobacillus casei HM334 assessed as inhibition of bacterial growth; type: toxicity; conditions: lacticaseibacillus casei
[23] = Antifungal activity against Cryptococcus gattii NR 43216 assessed as inhibition of fungal growth incubated for 48 hrs by broth microdilution method; type: functional, Cryptococcus gattii VGI; how it was run: as §2
[24] = Selectivity ratio of CC50 for cytotoxicity against human Caco-2 cells to MIC for antifungal activity against Cryptococcus gattii NR 43214; type: toxicity, cell-based
Nakaseomyces glabratus [25] = experiment: Antifungal activity against Candida glabrata ATCC MYA2950 assessed as inhibition of fungal growth incubated for 24 hrs by broth microdilution method; type: functional; how it was run: as §1
[26] = Selectivity ratio of CC50 for cytotoxicity against human Caco-2 cells to MIC for antifungal activity against Cryptococcus neoformans NR 41300; type: toxicity, cell-based
Caco-2 = experiment: Cytotoxicity against human Caco-2 cells assessed as inhibition of cell viability at 128 ug/ml incubated for 2 hrs by MTS assay; type: toxicity, cell-based; conditions: caco-2, 2 h, dose 128 µg/ml
How it was run: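 Caco-2 cells were grown in DMEM with 10% FBS, 1× nonessential amino acids and penicillin–streptomycin, then treated with 32, 64 and 128 μg mL−1 for 2 h at 37 °C, 5% CO2, in triplicate. MTS was added for 3 h and OD490 read. Viability was expressed as % of DMSO control (mean ± SD).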

[Candida] auris = Antifungal activity against Candida auris 383 assessed as inhibition of fungal growth incubated for 24 hrs by broth microdilution method; type: functional; conditions: Candidozyma auris; how it was run: as §1
Cryptococcus neoformans [27] = experiment: Antifungal activity against Cryptococcus neoformans NR 48767 assessed as inhibition of fungal growth incubated for 48 hrs by broth microdilution method; type: functional; how it was run: as §3
[28] = Selectivity ratio of CC50 for cytotoxicity against African green monkey Vero cells to MIC for antifungal activity against Cryptococcus gattii NR 43216; type: toxicity, cell-based
Cryptococcus neoformans [29] = experiment: Antifungal activity against Cryptococcus neoformans NR 48770 assessed as inhibition of fungal growth incubated for 48 hrs by broth microdilution method; type: functional; how it was run: as §3

| Compound | MIC (Candida parapsilosis [1]) [µg/mL] | MIC (Nakaseomyces glabratus [2]) [µg/mL] | selectivity ratio [3] | MIC (Lactobacillus gasseri) [µg/mL] | growth inhibition (GI) (Cryptococcus neoformans [4]) [%] | MIC (Staphylococcus aureus) [µg/mL] | Papp at 4 h [5] [×10⁻⁶ cm/s] | selectivity ratio [6] | selectivity ratio [7] | MIC [8] [µg/mL] | selectivity ratio [9] | selectivity ratio [10] | MIC (Clostridioides difficile) [µg/mL] | MIC [11] [µg/mL] | MIC (Escherichia coli) [µg/mL] | MIC (Cryptococcus neoformans [12]) [µg/mL] | MIC (Candida parapsilosis [13]) [µg/mL] | selectivity ratio [14] | selectivity ratio [15] | selectivity ratio [16] | other results |
| --- | --- | --- | --- | --- | --- | --- | --- | --- | --- | --- | --- | --- | --- | --- | --- | --- | --- | --- | --- | --- | --- |
| Cc1nc(-c2ccc3ccccc3c2)sc1-c1nnc(N[C@@H]2CCCC[C@@H]2N)o1 (relative stereo) | 1 (≈ 2.47 µM) | 1 (≈ 2.47 µM) | 64 | > 128 | ~53 | > 64 | 26.3 | 64 | 64 | 2 (≈ 4.93 µM) | 64 | 64 | 64 (≈ 158 µM) | 2 (≈ 4.93 µM) | > 64 | 2 (≈ 4.93 µM) | 1 (≈ 2.47 µM) | 64 | 64 | 64 | selectivity ratio [17]: 64; selectivity ratio [18]: 64; MIC (Pichia kudriavzevii): 1 µg/mL (≈ 2.47 µM); selectivity ratio [19]: 64; MIC (Candida albicans): 1 µg/mL (≈ 2.47 µM); selectivity ratio [20]: 64; selectivity ratio [21]: 64; MIC [22]: 128 µg/mL (≈ 316 µM); MIC [23]: 2 µg/mL (≈ 4.93 µM); selectivity ratio [24]: 64; MIC (Nakaseomyces glabratus [25]): 0.5 µg/mL (≈ 1.23 µM); selectivity ratio [26]: 64; Activity (Caco-2): Non-Toxic; MIC ([Candida] auris): 1 µg/mL (≈ 2.47 µM); MIC (Cryptococcus neoformans [27]): 2 µg/mL (≈ 4.93 µM); selectivity ratio [28]: 64; MIC (Cryptococcus neoformans [29]): 1 µg/mL (≈ 2.47 µM) |
| Cc1nc(-c2ccc3ccccc3c2)sc1-c1nnc(N[C@@H]2CCCC[C@H]2N)o1 (relative stereo) | 1 (≈ 2.47 µM) | 1 (≈ 2.47 µM) | 64 | > 128 | ~56 | 64 (≈ 158 µM) | 57.7 | 64 | 64 | 1 (≈ 2.47 µM) | 64 | 64 | 32 (≈ 78.9 µM) | 2 (≈ 4.93 µM) | > 64 | 2 (≈ 4.93 µM) | 1 (≈ 2.47 µM) | 64 | 64 | 64 | selectivity ratio [17]: 64; selectivity ratio [18]: 64; MIC (Pichia kudriavzevii): 1 µg/mL (≈ 2.47 µM); selectivity ratio [19]: 64; MIC (Candida albicans): 1 µg/mL (≈ 2.47 µM); selectivity ratio [20]: 64; selectivity ratio [21]: 64; MIC [22]: > 128 µg/mL; MIC [23]: 2 µg/mL (≈ 4.93 µM); selectivity ratio [24]: 64; MIC (Nakaseomyces glabratus [25]): 1 µg/mL (≈ 2.47 µM); selectivity ratio [26]: 64; Activity (Caco-2): Non-Toxic; MIC ([Candida] auris): 1 µg/mL (≈ 2.47 µM); MIC (Cryptococcus neoformans [27]): 2 µg/mL (≈ 4.93 µM); selectivity ratio [28]: 64; MIC (Cryptococcus neoformans [29]): 1 µg/mL (≈ 2.47 µM) |
